Measured values taken from ChEMBL document CHEMBL1649562, “Emergence of high levels of extended-spectrum-beta-lactamase-producing gram-negative bacilli in the Asia-Pacific region: data from the Study for Monitoring Antimicrobial Resistance Trends (SMART) program, 2007” (2009).
Activity calls are given as the source filed them.

Columns and labels:
Klebsiella aerogenes [1] = assay: Antimicrobial activity against Enterobacter aerogenes assessed as percent susceptible isolates by CLSI method; type: functional
Citrobacter freundii [2] = assay: Antimicrobial activity against Citrobacter freundii assessed as percent susceptible isolates by CLSI method; type: functional
Enterobacter cloacae [3] = assay: Antimicrobial activity against Enterobacter cloacae assessed as percent susceptible isolates by CLSI method; type: functional
Klebsiella pneumoniae [4] = assay: Antimicrobial activity against extended spectrum beta-lactamase-expressing Klebsiella pneumoniae assessed as percent susceptible isolates by CLSI method; type: functional
Escherichia coli [5] = assay: Antimicrobial activity against extended spectrum beta-lactamase-expressing Escherichia coli assessed as percent susceptible isolates by CLSI method; type: functional
Escherichia coli [6] = assay: Antimicrobial activity against extended spectrum beta-lactamase-deficient Escherichia coli assessed as percent susceptible isolates by CLSI method; type: functional
Klebsiella oxytoca [7] = assay: Antimicrobial activity against extended spectrum beta-lactamase-expressing Klebsiella oxytoca assessed as percent susceptible isolates by CLSI method; type: functional
Klebsiella oxytoca [8] = assay: Antimicrobial activity against extended spectrum beta-lactamase-deficient Klebsiella oxytoca assessed as percent susceptible isolates by CLSI method; type: functional
Klebsiella pneumoniae [9] = assay: Antimicrobial activity against extended spectrum beta-lactamase-deficient Klebsiella pneumoniae assessed as percent susceptible isolates by CLSI method; type: functional
Proteus mirabilis [10] = assay: Antimicrobial activity against Proteus mirabilis assessed as percent susceptible isolates by CLSI method; type: functional
Pseudomonas aeruginosa [11] = assay: Antimicrobial activity against Pseudomonas aeruginosa assessed as percent susceptible isolates by CLSI method; type: functional
Klebsiella aerogenes [12] = assay: Antimicrobial activity against Enterobacter aerogenes assessed as percent susceptible isolates by CLSI method in presence of beta-lactamase inhibitor Sulbactam; type: functional
Procedure, shortened: (§1)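 Site laboratories identified isolates by their local methods. MICs were read from dehydrated broth microdilution panels, the same panel at all sites, following CLSI procedure. Susceptibility was categorized by CLSI interpretive criteria. QC ran daily at each site with E. coli ATCC 25922, K. pneumoniae ATCC 700603 and P. aeruginosa ATCC 27853.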

Citrobacter freundii [13] = assay: Antimicrobial activity against Citrobacter freundii assessed as percent susceptible isolates by CLSI method in presence of beta-lactamase inhibitor Sulbactam; type: functional; procedure, shortened: as §1
Enterobacter cloacae [14] = assay: Antimicrobial activity against Enterobacter cloacae assessed as percent susceptible isolates by CLSI method in presence of beta-lactamase inhibitor Sulbactam; type: functional; procedure, shortened: as §1
Escherichia coli [15] = assay: Antimicrobial activity against extended spectrum beta-lactamase-expressing Escherichia coli assessed as percent susceptible isolates by CLSI method in presence of beta-lactamase inhibitor Sulbactam; type: functional
Procedure, shortened: (§2)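 ESBL status was assigned when the ceftazidime or cefotaxime MIC fell at least eightfold (three doubling dilutions) with clavulanic acid, compared with the drug alone. Isolates were identified locally at each site. MICs came from uniform dehydrated broth microdilution panels under CLSI procedure, with susceptibility by CLSI criteria. Daily QC used E. coli ATCC 25922, K. pneumoniae ATCC 700603 (ESBL-positive) and P. aeruginosa ATCC 27853.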

Escherichia coli [16] = assay: Antimicrobial activity against extended spectrum beta-lactamase-deficient Escherichia coli assessed as percent susceptible isolates by CLSI method in presence of beta-lactamase inhibitor Sulbactam; type: functional; procedure, shortened: as §2
Klebsiella oxytoca [17] = assay: Antimicrobial activity against extended spectrum beta-lactamase-expressing Klebsiella oxytoca assessed as percent susceptible isolates by CLSI method in presence of beta-lactamase inhibitor Sulbactam; type: functional; procedure, shortened: as §2
Klebsiella oxytoca [18] = assay: Antimicrobial activity against extended spectrum beta-lactamase-deficient Klebsiella oxytoca assessed as percent susceptible isolates by CLSI method in presence of beta-lactamase inhibitor Sulbactam; type: functional; procedure, shortened: as §2
Klebsiella pneumoniae [19] = assay: Antimicrobial activity against extended spectrum beta-lactamase-expressing Klebsiella pneumoniae assessed as percent susceptible isolates by CLSI method in presence of beta-lactamase inhibitor Sulbactam; type: functional; procedure, shortened: as §2
Klebsiella pneumoniae [20] = assay: Antimicrobial activity against extended spectrum beta-lactamase-deficient Klebsiella pneumoniae assessed as percent susceptible isolates by CLSI method in presence of beta-lactamase inhibitor Sulbactam; type: functional; procedure, shortened: as §2
Proteus mirabilis [21] = assay: Antimicrobial activity against Proteus mirabilis assessed as percent susceptible isolates by CLSI method in presence of beta-lactamase inhibitor Sulbactam; type: functional; procedure, shortened: as §1
Pseudomonas aeruginosa [22] = assay: Antimicrobial activity against Pseudomonas aeruginosa assessed as percent susceptible isolates by CLSI method in presence of beta-lactamase inhibitor Sulbactam; type: functional, organism-based; procedure, shortened: as §1
Enterobacter cloacae [23] = assay: Antimicrobial activity against Enterobacter cloacae assessed as percent susceptible isolates by CLSI method in presence of beta-lactamase inhibitor tazobactem; type: functional; procedure, shortened: as §1
Citrobacter freundii [24] = assay: Antimicrobial activity against Citrobacter freundii assessed as percent susceptible isolates by CLSI method in presence of beta-lactamase inhibitor tazobactem; type: functional; procedure, shortened: as §1
Klebsiella aerogenes [25] = assay: Antimicrobial activity against Enterobacter aerogenes assessed as percent susceptible isolates by CLSI method in presence of beta-lactamase inhibitor tazobactem; type: functional; procedure, shortened: as §1
Escherichia coli [26] = assay: Antimicrobial activity against extended spectrum beta-lactamase-expressing Escherichia coli assessed as percent susceptible isolates by CLSI method in presence of beta-lactamase inhibitor tazobactem; type: functional; procedure, shortened: as §2
Escherichia coli [27] = assay: Antimicrobial activity against extended spectrum beta-lactamase-deficient Escherichia coli assessed as percent susceptible isolates by CLSI method in presence of beta-lactamase inhibitor tazobactem; type: functional; procedure, shortened: as §2
Klebsiella oxytoca [28] = assay: Antimicrobial activity against extended spectrum beta-lactamase-expressing Klebsiella oxytoca assessed as percent susceptible isolates by CLSI method in presence of beta-lactamase inhibitor tazobactem; type: functional; procedure, shortened: as §2
Klebsiella oxytoca [29] = assay: Antimicrobial activity against extended spectrum beta-lactamase-deficient Klebsiella oxytoca assessed as percent susceptible isolates by CLSI method in presence of beta-lactamase inhibitor tazobactem; type: functional; procedure, shortened: as §2
Klebsiella pneumoniae [30] = assay: Antimicrobial activity against extended spectrum beta-lactamase-expressing Klebsiella pneumoniae assessed as percent susceptible isolates by CLSI method in presence of beta-lactamase inhibitor tazobactem; type: functional; procedure, shortened: as §2
Klebsiella pneumoniae [31] = assay: Antimicrobial activity against extended spectrum beta-lactamase-deficient Klebsiella pneumoniae assessed as percent susceptible isolates by CLSI method in presence of beta-lactamase inhibitor tazobactem; type: functional; procedure, shortened: as §2
Proteus mirabilis [32] = assay: Antimicrobial activity against Proteus mirabilis assessed as percent susceptible isolates by CLSI method in presence of beta-lactamase inhibitor tazobactem; type: functional; procedure, shortened: as §1
Pseudomonas aeruginosa [33] = assay: Antimicrobial activity against Pseudomonas aeruginosa assessed as percent susceptible isolates by CLSI method in presence of beta-lactamase inhibitor tazobactem; type: functional; procedure, shortened: as §1

## C[C@@H](O)[C@H]1C(=O)N2C(C(=O)O)=C(S[C@@H]3CN[C@H](C(=O)Nc4cccc(C(=O)O)c4)C3)[C@H](C)[C@H]12
Klebsiella aerogenes [1]
  Activity: 97%
Citrobacter freundii [2]
  Activity: 98%
Enterobacter cloacae [3]
  Activity: 94%
Klebsiella pneumoniae [4]
  Activity: 86%
Escherichia coli [5]
  Activity: 96%
Escherichia coli [6]
  Activity: 100%
Klebsiella oxytoca [7]
  Activity: 100%
Klebsiella oxytoca [8]
  Activity: 100%
Klebsiella pneumoniae [9]
  Activity: 99%
Proteus mirabilis [10]
  Activity: 100%
Pseudomonas aeruginosa [11]
  Activity: inactive

## NCC[C@H](O)C(=O)N[C@@H]1C[C@H](N)[C@@H](O[C@H]2O[C@H](CN)[C@@H](O)[C@H](O)[C@H]2O)[C@H](O)[C@H]1O[C@H]1O[C@H](CO)[C@@H](O)[C@H](N)[C@H]1O [AMIKACIN]
Klebsiella aerogenes [1]
  Activity: 83%
Citrobacter freundii [2]
  Activity: 84%
Enterobacter cloacae [3]
  Activity: 92%
Klebsiella pneumoniae [4]
  Activity: 73%
Escherichia coli [5]
  Activity: 87%
Escherichia coli [6]
  Activity: 98%
Klebsiella oxytoca [7]
  Activity: 86%
Klebsiella oxytoca [8]
  Activity: 100%
Klebsiella pneumoniae [9]
  Activity: 99%
Proteus mirabilis [10]
  Activity: 92%
Pseudomonas aeruginosa [11]
  Activity: 85%

## CC1(C)S[C@@H]2[C@H](NC(=O)[C@H](N)c3ccccc3)C(=O)N2[C@H]1C(=O)O [AMPICILLIN]
Klebsiella aerogenes [12]
  Activity: 31%
Citrobacter freundii [13]
  Activity: 37%
Enterobacter cloacae [14]
  Activity: 17%
Escherichia coli [15]
  Activity: 5%
Escherichia coli [16]
  Activity: 43%
Klebsiella oxytoca [17]
  Activity: 5%
Klebsiella oxytoca [18]
  Activity: 76%
Klebsiella pneumoniae [19]
  Activity: 6%
Klebsiella pneumoniae [20]
  Activity: 76%
Proteus mirabilis [21]
  Activity: 72%
Pseudomonas aeruginosa [22]
  Activity: inactive

## CO/N=C(\C(=O)N[C@@H]1C(=O)N2C(C(=O)O)=C(COC(C)=O)CS[C@H]12)c1csc(N)n1 [CEFOTAXIME]
Klebsiella aerogenes [1]
  Activity: 48%
Citrobacter freundii [2]
  Activity: 43%
Enterobacter cloacae [3]
  Activity: 49%
Klebsiella pneumoniae [4]
  Activity: 9%
Escherichia coli [5]
  Activity: 5%
Escherichia coli [6]
  Activity: 97%
Klebsiella oxytoca [7]
  Activity: 14%
Klebsiella oxytoca [8]
  Activity: 97%
Klebsiella pneumoniae [9]
  Activity: 97%
Proteus mirabilis [10]
  Activity: 77%
Pseudomonas aeruginosa [11]
  Activity: 14%

## CO[C@@]1(NC(=O)Cc2cccs2)C(=O)N2C(C(=O)O)=C(COC(N)=O)CS[C@@H]21 [CEFOXITIN]
Klebsiella aerogenes [1]
  Activity: 22%
Citrobacter freundii [2]
  Activity: 16%
Enterobacter cloacae [3]
  Activity: 7%
Klebsiella pneumoniae [4]
  Activity: 61%
Escherichia coli [5]
  Activity: 66%
Escherichia coli [6]
  Activity: 89%
Klebsiella oxytoca [7]
  Activity: 64%
Klebsiella oxytoca [8]
  Activity: 97%
Klebsiella pneumoniae [9]
  Activity: 87%
Proteus mirabilis [10]
  Activity: 95%
Pseudomonas aeruginosa [11]
  Activity: inactive

## CC(C)(O/N=C(\C(=O)N[C@@H]1C(=O)N2C(C(=O)[O-])=C(C[n+]3ccccc3)CS[C@H]12)c1csc(N)n1)C(=O)O [CEFTAZIDIME]
Klebsiella aerogenes [1]
  Activity: 46%
Citrobacter freundii [2]
  Activity: 43%
Enterobacter cloacae [3]
  Activity: 53%
Klebsiella pneumoniae [4]
  Activity: 20%
Escherichia coli [5]
  Activity: 29%
Escherichia coli [6]
  Activity: 95%
Klebsiella oxytoca [7]
  Activity: 27%
Klebsiella oxytoca [8]
  Activity: 97%
Klebsiella pneumoniae [9]
  Activity: 97%
Proteus mirabilis [10]
  Activity: 89%
Pseudomonas aeruginosa [11]
  Activity: 66%

## CO/N=C(\C(=O)N[C@@H]1C(=O)N2C(C(=O)O)=C(CSc3nc(=O)c(O)nn3C)CS[C@H]12)c1csc(N)n1 [CEFTRIAXONE]
Klebsiella aerogenes [1]
  Activity: 55%
Citrobacter freundii [2]
  Activity: 45%
Enterobacter cloacae [3]
  Activity: 48%
Klebsiella pneumoniae [4]
  Activity: 10%
Escherichia coli [5]
  Activity: 4%
Escherichia coli [6]
  Activity: 96%
Klebsiella oxytoca [7]
  Activity: 9%
Klebsiella oxytoca [8]
  Activity: 97%
Klebsiella pneumoniae [9]
  Activity: 97%
Proteus mirabilis [10]
  Activity: 77%
Pseudomonas aeruginosa [11]
  Activity: 19%

## C[C@@H](O)[C@H]1C(=O)N2C(C(=O)O)=C(SCCNC=N)C[C@H]12 [IMIPENEM ANHYDROUS]
Klebsiella aerogenes [1]
  Activity: 97%
Citrobacter freundii [2]
  Activity: 100%
Enterobacter cloacae [3]
  Activity: 98%
Klebsiella pneumoniae [4]
  Activity: 97%
Escherichia coli [5]
  Activity: 98%
Escherichia coli [6]
  Activity: 100%
Klebsiella oxytoca [7]
  Activity: 100%
Klebsiella oxytoca [8]
  Activity: 100%
Klebsiella pneumoniae [9]
  Activity: 100%
Proteus mirabilis [10]
  Activity: 100%
Pseudomonas aeruginosa [11]
  Activity: 71%

## C[C@H]1COc2c(N3CCN(C)CC3)c(F)cc3c(=O)c(C(=O)O)cn1c23.C[C@H]1COc2c(N3CCN(C)CC3)c(F)cc3c(=O)c(C(=O)O)cn1c23.O [LEVOFLOXACIN]
Klebsiella aerogenes [1]
  Activity: 83%
Citrobacter freundii [2]
  Activity: 77%
Enterobacter cloacae [3]
  Activity: 79%
Klebsiella pneumoniae [4]
  Activity: 43%
Escherichia coli [5]
  Activity: 21%
Escherichia coli [6]
  Activity: 72%
Klebsiella oxytoca [7]
  Activity: 41%
Klebsiella oxytoca [8]
  Activity: 97%
Klebsiella pneumoniae [9]
  Activity: 94%
Proteus mirabilis [10]
  Activity: 84%
Pseudomonas aeruginosa [11]
  Activity: 73%

## CCN1CCN(C(=O)N[C@@H](C(=O)N[C@@H]2C(=O)N3[C@@H]2SC(C)(C)[C@@H]3C(=O)O)c2ccccc2)C(=O)C1=O [PIPERACILLIN]
Enterobacter cloacae [23]
  Activity: 71%
Citrobacter freundii [24]
  Activity: 71%
Klebsiella aerogenes [25]
  Activity: 69%
Escherichia coli [26]
  Activity: 83%
Escherichia coli [27]
  Activity: 94%
Klebsiella oxytoca [28]
  Activity: 68%
Klebsiella oxytoca [29]
  Activity: 100%
Klebsiella pneumoniae [30]
  Activity: 57%
Klebsiella pneumoniae [31]
  Activity: 94%
Proteus mirabilis [32]
  Activity: 97%
Pseudomonas aeruginosa [33]
  Activity: 81%
